The source made the active and inactive calls.
Tests used:
Rattus norvegicus [1] = experiment: Anticonvulsant activity measured to prevent maximal electroshock seizure in rats when administered intraperitoneally; assay type: functional; conditions: ip
Summary of the method: (§1)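 Male Sprague–Dawley rats (160–300 g) given compound ip as suspension in 0.5% methylcellulose (10 mL/kg), 30 min before electroshock; 150 mA via corneal electrodes for 0.2 s. Protection = abolition of hind-limb tonic extensor component. ED50 in mg/kg.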

Mus musculus [2] = experiment: (§2) Anticonvulsant activity was measured by the ability to prevent intraperitoneally; assay type: functional; conditions: ip
Summary of the method: (§3)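 Pentylenetetrazole (90 mg/kg ip) given after ip pretreatment with test agent as suspension in 0.5% methylcellulose; controls received diluent. Animals observed 15 min; protection = absence of clonic seizures. ED50 in mg/kg.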

Rattus norvegicus [3] = experiment: as §2; assay type: functional; summary of the method: as §3
[4] = Acute toxicity measured in mice when administered intraperitoneally; assay type: organism-based; conditions: mus sp., in vivo, ip
[5] = Acute toxicity of was measured in rat by ip administration of the compound; assay type: organism-based; conditions: in vivo
Mus musculus [6] = experiment: Neurological deficit (Loss of coordination) was measured in the mice using rotarod test when administered intraperitoneally; assay type: functional; conditions: ip
Summary of the method: (§4)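 Mice dosed ip, then placed on rotarod turning at 11 rpm; failure to stay on for at least 1 min scored as loss of coordination. ED50 in mg/kg.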

Mus musculus [7] = experiment: Anticonvulsant activity was measured by the ability to prevent maximal electroshock seizure in mice when administered intraperitoneally; assay type: functional; conditions: ip
Summary of the method: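 Male ICR (Blue Spruce) mice, 19–22 g, dosed ip as suspension in 0.5% methylcellulose (10 mL/kg) 30 min prior to corneal electroshock, 50 mA for 0.2 s. Mice scored protected if hind-limb extensor phase was blocked; ED50 in mg/kg.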

Rattus norvegicus [8] = experiment: Peak time of anticonvulsant activity against MES was determined ip; assay type: functional
Summary of the method: (§5)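 Separate groups of rats dosed ip at approximate ED84 and challenged by maximal electroshock (150 mA, 0.2 s, corneal electrodes) at 0.5, 1, 2, 3 or >6 h after dosing; protection = hind-limb extensor blocked. Time of peak activity/duration in h.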

Mus musculus [9] = experiment: Loss of righting reflex was measured in the mice when administered intraperitoneally; assay type: functional; conditions: ip
Rattus norvegicus [10] = experiment: Anticonvulsant activity was measured by the ability to prevent intraperitoneally; Inactive; assay type: functional, organism-based; summary of the method: as §3
Rattus norvegicus [11] = organism: Rattus norvegicus; experiment: Peak time of anticonvulsant activity against MES was determined; 4-6; assay type: functional; summary of the method: as §5
Mus musculus [12] = experiment: Neurological deficit was measured in the mice using rotarod test when administered intraperitoneally; assay type: functional; conditions: ip; summary of the method: as §4
Mus musculus [13] = experiment: Tolerance was tested in maximal electroshock seizures test in mice when administered intraperitoneally; Yes; assay type: functional, organism-based
Mus musculus [14] = experiment: Anticonvulsant activity was measured by the ability to prevent matrazol induced threshold clonic seizures in mice when administered intraperitoneally; assay type: functional; conditions: ip
Summary of the method: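 Mice were pretreated intraperitoneally 30 min before pentylenetetrazole (90 mg/kg ip). Compounds were given as a 0.5% methylcellulose suspension at 10 mL/kg; controls received diluent. Animals were watched for 15 min and counted protected if clonic seizures were prevented. The ED50 is the dose protecting half the animals.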

[15] = Acute toxicity of was measured in rat by po administration of the compound; assay type: organism-based; conditions: in vivo
Rattus norvegicus [16] = experiment: Anticonvulsant activity was measured by the ability to prevent maximal electroshock seizure in rat when administered intraperitoneally; assay type: functional; conditions: ip; summary of the method: as §1
Rattus norvegicus [17] = experiment: Acute toxicity of was measured in rat by po administration when administered intraperitoneally; assay type: organism-based; conditions: in vivo
[18] = (§6) Acute toxicity of was measured in rat by ip administration when administered intraperitoneally; assay type: organism-based; conditions: in vivo
[19] = as §6; assay type: organism-based; conditions: in vivo; remark: listed apart in the source
Rattus norvegicus [20] = organism: Rattus norvegicus; experiment: Peak time of anticonvulsant activity against MES was determined; assay type: functional; summary of the method: as §5

SMILES	ED50 (Rattus norvegicus [1])	LD50 [4]	ED50 (Rattus norvegicus [3]; ip)	other results
N#CCCN1C(=O)NC(Cc2cccc(C(F)(F)F)c2)C1=O (centres undefined)	> 50 mg/kg			
O=C1NC(=O)C(Cc2cccc(C(F)(F)F)c2)N1 (centres undefined)	23 mg/kg	350 mg/kg		ED50 (Mus musculus [2]): 17.5 mg/kg; ED50 (Rattus norvegicus [3]): ~100 mg/kg; LD50 [5]: 410 mg/kg; ED50 (Mus musculus [6]): 65 mg/kg; ED50 (Mus musculus [7]): 70 mg/kg; Duration of action (Rattus norvegicus [8]): 4 h; ED50 (Mus musculus [9]): 160 mg/kg
O=C1NC(Cc2cccc(C(F)(F)F)c2)C(=O)N1CCO (centres undefined)	45 mg/kg		100 mg/kg	
CN1C(=O)NC(Cc2cccc(C(F)(F)F)c2)C1=O (centres undefined)	> 50 mg/kg	350 mg/kg	> 100 mg/kg	
O=C1NC(=O)C(Cc2cccc(Br)c2)N1 (centres undefined)	> 50 mg/kg		> 200 mg/kg	
CC1(Cc2cccc(C(F)(F)F)c2)NC(=O)NC1=O (centres undefined)	> 50 mg/kg			
O=C1NC(=O)C(Cc2cccc(Cl)c2)N1 (centres undefined)	> 50 mg/kg		~150 mg/kg	
O=C1NC(=O)C(c2ccccc2)(c2ccccc2)N1 [PHENYTOIN]	9.6 mg/kg	100 mg/kg		ED50 (Rattus norvegicus [10]): inactive; Duration of action (Rattus norvegicus [11]): 4 h; LD50 [5]: 280 mg/kg; ED50 (Mus musculus [12]): 135 mg/kg; ED50 (Mus musculus [7]): 8.5 mg/kg; Tolerance (Mus musculus [13]): Active; ED50 (Mus musculus [14]): 50 mg/kg; LD50 [15]: > 1000 mg/kg; ED50 (Mus musculus [9]): 82 mg/kg
O=C1NC(=O)/C(=C\c2cccc(Cl)c2)N1	~50 mg/kg		> 200 mg/kg	
O=C1NC(Cc2cccc(C(F)(F)F)c2)C(=O)N1CCBr (centres undefined)	> 50 mg/kg			
CCCC(CCC)C(=O)O [VALPROIC ACID]			> 500 mg/kg	ED50 (Rattus norvegicus [16]): 94.8 mg/kg; ED50 (Mus musculus [6]): 415 mg/kg; ED50 (Mus musculus [7]): 260 mg/kg; LD50 (Rattus norvegicus [17]): 1530 mg/kg; LD50 [18]: 838 mg/kg; LD50 [19]: 1040 mg/kg; Duration of action (Rattus norvegicus [20]): ~5 h
O=C1NC(=O)C(c2ccccc2)(c2cccc(C(F)(F)F)c2)N1 (centres undefined)	> 50 mg/kg	> 100 mg/kg	> 200 mg/kg	
COc1ccc(CC2(C)NC(=O)NC2=O)c(OC)c1 (centres undefined)	> 50 mg/kg	> 600 mg/kg		
CN1C(=O)NC(Cc2cccc(Br)c2)C1=O (centres undefined)	30 mg/kg	500 mg/kg	~100 mg/kg	
COc1ccc(OC)c(CC2(C)NC(=O)NC2=O)c1 (centres undefined)	> 50 mg/kg	> 800 mg/kg		
COc1ccc(CC2(C)NC(=O)NC2=O)cc1OC (centres undefined)	> 50 mg/kg	> 500 mg/kg	> 200 mg/kg	
COc1ccc(/C=C2/NC(=O)NC2=O)cc1OC	> 200 mg/kg	> 500 mg/kg	> 50 mg/kg	
COc1ccc(OC)c(CC2NC(=O)NC2=O)c1 (centres undefined)	> 50 mg/kg			
O=C1NC(=O)/C(=C\c2cccc(C(F)(F)F)c2)N1	~50 mg/kg	350 mg/kg	> 200 mg/kg	
COc1ccc(CC2NC(=O)NC2=O)cc1OC (centres undefined)	> 50 mg/kg		> 200 mg/kg	
CC1(Cc2ccc3ccccc3c2)NC(=O)NC1=O (centres undefined)	> 50 mg/kg			
CCOC(=O)CN1C(=O)NC(Cc2cccc(C(F)(F)F)c2)C1=O (centres undefined)	> 50 mg/kg	500 mg/kg	> 100 mg/kg	
O=C1NC(=O)/C(=C\c2cccc(Br)c2)N1	> 50 mg/kg	> 500 mg/kg	> 200 mg/kg	
COc1ccc(OC)c(/C=C2/NC(=O)NC2=O)c1	> 50 mg/kg	> 500 mg/kg	> 200 mg/kg	
